Where “and” joins values, the source holds several entries; their conditions need not be identical. Identical values can stand only once.
Columns and labels:
Format in all cases: toxicity, cell-based
[1] = tested on: U2OS; assay: Multiplex assay against U2OS; settings: human, number of replicates 2
In short: (§1)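 Values for tubulin, mitochondrial-mass and membrane-permeability phenotypes are per cents of cells with healthy nuclei. These cells were identified by CellPathfinder machine-learning gating of live cells that had been stained at seeding with Hoechst33342, BioTracker Green Microtubule Cytoskeleton Dye, MitoTracker Red and Annexin V Alexa Fluor 680 and imaged on a CQ1 microscope at 37°C and 5% CO2 after compound addition. The gating first set Hoechst high-intensity objects apart from normal cells, then split normal cells into healthy, pyknosed or fragmented nuclei, and pyknosed cells into mitotic or apoptotic.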

[2] = tested on: Fibroblast; assay: Multiplex assay against human fibroblast; settings: number of replicates 2; in short: as §1
[3] = tested on: HEK-293T; assay: Multiplex assay against HEK293T; settings: human, number of replicates 2; in short: as §1
[4] = 12 h, 1 µM, compound concentration 1 uM
[5] = 12 h, 10 µM, compound concentration 10 uM
[6] = 24 h, 1 µM, compound concentration 1 uM
[7] = 24 h, 10 µM, compound concentration 10 uM
[8] = 48 h, 1 µM, compound concentration 1 uM
[9] = 48 h, 10 µM, compound concentration 10 uM

Structure (SMILES): Cn1c(Nc2c(Cl)cccc2Cl)nc2ccc3nc[nH]c(=O)c3c21
- Population Apoptotic (%) [1, 4]: 40% and 66%
- Population Healthy Nuclei (%) [1, 4]: 64% and 87%
- Population Hoechst High Intensity Objects (%) [1, 4]: 0%
- Population Membrane Permeable-Phenotype (%) [1, 4]: 0% and 1%
- Population Mitochondria Different-Phenotype (%) [1, 4]: 0%
- Population Mitotic Cells (%) [1, 4]: 60% and 33%
- Population Normal (%) [1, 4]: 100%
- Population Pyknosed Nuclei (%) [1, 4]: 10% and 7%
- Population Tubulin-Different-Phenotype (%) [1, 4]: 100% and 96%
- Population Apoptotic (%) [1, 5]: 66% and 52%
- Population Healthy Nuclei (%) [1, 5]: 59% and 84%
- Population Hoechst High Intensity Objects (%) [1, 5]: 0%
- Population Membrane Permeable-Phenotype (%) [1, 5]: 0% and 1%
- Population Mitochondria Different-Phenotype (%) [1, 5]: 0% and 1%
- Population Mitotic Cells (%) [1, 5]: 33% and 47%
- Population Normal (%) [1, 5]: 100% and 99%
- Population Pyknosed Nuclei (%) [1, 5]: 11% and 10%
- Population Tubulin-Different-Phenotype (%) [1, 5]: 56% and 81%
- Population Apoptotic (%) [1, 6]: 50% and 53%
- Population Healthy Nuclei (%) [1, 6]: 62% and 87%
- Population Hoechst High Intensity Objects (%) [1, 6]: 0%
- Population Membrane Permeable-Phenotype (%) [1, 6]: 0% and 2%
- Population Mitochondria Different-Phenotype (%) [1, 6]: 2% and 0%
- Population Mitotic Cells (%) [1, 6]: 50% and 46%
- Population Normal (%) [1, 6]: 100%
- Population Pyknosed Nuclei (%) [1, 6]: 10% and 8%
- Population Tubulin-Different-Phenotype (%) [1, 6]: 100% and 95%
- Population Apoptotic (%) [1, 7]: 75% and 45%
- Population Healthy Nuclei (%) [1, 7]: 55% and 78%
- Population Hoechst High Intensity Objects (%) [1, 7]: 1% and 0%
- Population Membrane Permeable-Phenotype (%) [1, 7]: 2%
- Population Mitochondria Different-Phenotype (%) [1, 7]: 0%
- Population Mitotic Cells (%) [1, 7]: 25% and 54%
- Population Normal (%) [1, 7]: 98% and 100%
- Population Pyknosed Nuclei (%) [1, 7]: 11% and 13%
- Population Tubulin-Different-Phenotype (%) [1, 7]: 68% and 77%
- Population Apoptotic (%) [1, 8]: 56% and 75%
- Population Healthy Nuclei (%) [1, 8]: 58% and 89%
- Population Hoechst High Intensity Objects (%) [1, 8]: 0%
- Population Membrane Permeable-Phenotype (%) [1, 8]: 0% and 1%
- Population Mitochondria Different-Phenotype (%) [1, 8]: 0%
- Population Mitotic Cells (%) [1, 8]: 43% and 25%
- Population Normal (%) [1, 8]: 100% and 99%
- Population Pyknosed Nuclei (%) [1, 8]: 20% and 7%
- Population Tubulin-Different-Phenotype (%) [1, 8]: 100% and 97%
- Population Apoptotic (%) [1, 9]: 75% and 67%
- Population Healthy Nuclei (%) [1, 9]: 21% and 58%
- Population Hoechst High Intensity Objects (%) [1, 9]: 1% and 0%
- Population Membrane Permeable-Phenotype (%) [1, 9]: 5% and 10%
- Population Mitochondria Different-Phenotype (%) [1, 9]: 5% and 2%
- Population Mitotic Cells (%) [1, 9]: 24% and 32%
- Population Normal (%) [1, 9]: 98% and 99%
- Population Pyknosed Nuclei (%) [1, 9]: 34% and 28%
- Population Tubulin-Different-Phenotype (%) [1, 9]: 61% and 74%
- Population Apoptotic (%) [2, 4]: 43% and 47%
- Population Fragmented Nuclei (%) [2, 4]: 10% and 5%
- Population Healthy Nuclei (%) [2, 4]: 56% and 67%
- Population Hoechst High Intensity Objects (%) [2, 4]: 0%
- Population Membrane Permeable-Phenotype (%) [2, 4]: 10% and 6%
- Population Mitochondria Different-Phenotype (%) [2, 4]: 1% and 2%
- Population Mitotic Cells (%) [2, 4]: 56% and 52%
- Population Normal (%) [2, 4]: 100%
- Population Pyknosed Nuclei (%) [2, 4]: 32% and 26%
- Population Tubulin-Different-Phenotype (%) [2, 4]: 11% and 14%
- Total Cell Count [2, 4]: 169 and 189
- Population Apoptotic (%) [2, 5]: 40% and 37%
- Population Fragmented Nuclei (%) [2, 5]: 8% and 17%
- Population Healthy Nuclei (%) [2, 5]: 62% and 69%
- Population Hoechst High Intensity Objects (%) [2, 5]: 0%
- Population Membrane Permeable-Phenotype (%) [2, 5]: 10% and 5%
- Population Mitochondria Different-Phenotype (%) [2, 5]: 4% and 3%
- Population Mitotic Cells (%) [2, 5]: 59% and 62%
- Population Normal (%) [2, 5]: 100%
- Population Pyknosed Nuclei (%) [2, 5]: 28% and 12%
- Population Tubulin-Different-Phenotype (%) [2, 5]: 18% and 23%
- Total Cell Count [2, 5]: 156 and 195
- Population Apoptotic (%) [2, 6]: 53% and 47%
- Population Fragmented Nuclei (%) [2, 6]: 8% and 10%
- Population Healthy Nuclei (%) [2, 6]: 54% and 57%
- Population Hoechst High Intensity Objects (%) [2, 6]: 0%
- Population Membrane Permeable-Phenotype (%) [2, 6]: 12% and 11%
- Population Mitochondria Different-Phenotype (%) [2, 6]: 1% and 3%
- Population Mitotic Cells (%) [2, 6]: 46% and 52%
- Population Normal (%) [2, 6]: 100%
- Population Pyknosed Nuclei (%) [2, 6]: 36% and 32%
- Population Tubulin-Different-Phenotype (%) [2, 6]: 10% and 18%
- Total Cell Count [2, 6]: 152 and 202
- Population Apoptotic (%) [2, 7]: 43% and 41%
- Population Fragmented Nuclei (%) [2, 7]: 16% and 14%
- Population Healthy Nuclei (%) [2, 7]: 54% and 72%
- Population Hoechst High Intensity Objects (%) [2, 7]: 0%
- Population Membrane Permeable-Phenotype (%) [2, 7]: 9% and 6%
- Population Mitochondria Different-Phenotype (%) [2, 7]: 3% and 1%
- Population Mitotic Cells (%) [2, 7]: 56% and 58%
- Population Normal (%) [2, 7]: 100%
- Population Pyknosed Nuclei (%) [2, 7]: 28% and 13%
- Population Tubulin-Different-Phenotype (%) [2, 7]: 19% and 11%
- Total Cell Count [2, 7]: 152 and 183
- Population Apoptotic (%) [2, 8]: 59% and 61%
- Population Fragmented Nuclei (%) [2, 8]: 15% and 14%
- Population Healthy Nuclei (%) [2, 8]: 55% and 62%
- Population Hoechst High Intensity Objects (%) [2, 8]: 2% and 0%
- Population Membrane Permeable-Phenotype (%) [2, 8]: 17% and 10%
- Population Mitochondria Different-Phenotype (%) [2, 8]: 2%
- Population Mitotic Cells (%) [2, 8]: 40% and 38%
- Population Normal (%) [2, 8]: 97% and 100%
- Population Pyknosed Nuclei (%) [2, 8]: 29% and 23%
- Population Tubulin-Different-Phenotype (%) [2, 8]: 17% and 13%
- Total Cell Count [2, 8]: 128 and 187
- Population Apoptotic (%) [2, 9]: 94% and 87%
- Population Fragmented Nuclei (%) [2, 9]: 18%
- Population Healthy Nuclei (%) [2, 9]: 26% and 35%
- Population Hoechst High Intensity Objects (%) [2, 9]: 0%
- Population Mitochondria Different-Phenotype (%) [2, 9]: 0%
- Population Mitotic Cells (%) [2, 9]: 5% and 12%
- Population Normal (%) [2, 9]: 100%
- Population Pyknosed Nuclei (%) [2, 9]: 54% and 46%
- Population Tubulin-Different-Phenotype (%) [2, 9]: 37% and 16%
- Total Cell Count [2, 9]: 131 and 170
- Population Apoptotic (%) [3, 4]: 65% and 53%
- Population Fragmented Nuclei (%) [3, 4]: 4% and 5%
- Population Healthy Nuclei (%) [3, 4]: 77% and 80%
- Population Hoechst High Intensity Objects (%) [3, 4]: 16% and 8%
- Population Membrane Permeable-Phenotype (%) [3, 4]: 5% and 2%
- Population Mitochondria Different-Phenotype (%) [3, 4]: 17% and 11%
- Population Mitotic Cells (%) [3, 4]: 34% and 46%
- Population Normal (%) [3, 4]: 84% and 91%
- Population Pyknosed Nuclei (%) [3, 4]: 18% and 14%
- Population Tubulin-Different-Phenotype (%) [3, 4]: 41% and 37%
- Total Cell Count [3, 4]: 450 and 596
- Population Apoptotic (%) [3, 5]: 29% and 35%
- Population Fragmented Nuclei (%) [3, 5]: 1%
- Population Healthy Nuclei (%) [3, 5]: 81% and 86%
- Population Hoechst High Intensity Objects (%) [3, 5]: 4% and 5%
- Population Membrane Permeable-Phenotype (%) [3, 5]: 1% and 2%
- Population Mitochondria Different-Phenotype (%) [3, 5]: 17% and 12%
- Population Mitotic Cells (%) [3, 5]: 70% and 64%
- Population Normal (%) [3, 5]: 95% and 94%
- Population Pyknosed Nuclei (%) [3, 5]: 16% and 11%
- Population Tubulin-Different-Phenotype (%) [3, 5]: 40% and 36%
- Total Cell Count [3, 5]: 676 and 839
- Population Apoptotic (%) [3, 6]: 72% and 39%
- Population Fragmented Nuclei (%) [3, 6]: 7% and 10%
- Population Healthy Nuclei (%) [3, 6]: 78% and 79%
- Population Hoechst High Intensity Objects (%) [3, 6]: 10% and 7%
- Population Membrane Permeable-Phenotype (%) [3, 6]: 2%
- Population Mitochondria Different-Phenotype (%) [3, 6]: 6% and 1%
- Population Mitotic Cells (%) [3, 6]: 27% and 60%
- Population Normal (%) [3, 6]: 89% and 92%
- Population Pyknosed Nuclei (%) [3, 6]: 14% and 10%
- Population Tubulin-Different-Phenotype (%) [3, 6]: 24% and 13%
- Total Cell Count [3, 6]: 675 and 1010
- Population Apoptotic (%) [3, 7]: 21% and 17%
- Population Fragmented Nuclei (%) [3, 7]: 2%
- Population Healthy Nuclei (%) [3, 7]: 85% and 81%
- Population Hoechst High Intensity Objects (%) [3, 7]: 3%
- Population Membrane Permeable-Phenotype (%) [3, 7]: 2%
- Population Mitochondria Different-Phenotype (%) [3, 7]: 4% and 3%
- Population Mitotic Cells (%) [3, 7]: 78% and 82%
- Population Normal (%) [3, 7]: 96%
- Population Pyknosed Nuclei (%) [3, 7]: 12% and 15%
- Population Tubulin-Different-Phenotype (%) [3, 7]: 16% and 18%
- Total Cell Count [3, 7]: 1151 and 1278
- Population Apoptotic (%) [3, 8]: 36% and 15%
- Population Fragmented Nuclei (%) [3, 8]: 12% and 15%
- Population Healthy Nuclei (%) [3, 8]: 81% and 80%
- Population Hoechst High Intensity Objects (%) [3, 8]: 10% and 8%
- Population Membrane Permeable-Phenotype (%) [3, 8]: 2% and 3%
- Population Mitochondria Different-Phenotype (%) [3, 8]: 1% and 0%
- Population Mitotic Cells (%) [3, 8]: 63% and 84%
- Population Normal (%) [3, 8]: 89% and 91%
- Population Pyknosed Nuclei (%) [3, 8]: 5% and 4%
- Population Tubulin-Different-Phenotype (%) [3, 8]: 4% and 5%
- Total Cell Count [3, 8]: 1439 and 2070
- Population Apoptotic (%) [3, 9]: 19% and 27%
- Population Fragmented Nuclei (%) [3, 9]: 4%
- Population Healthy Nuclei (%) [3, 9]: 79% and 76%
- Population Hoechst High Intensity Objects (%) [3, 9]: 3%
- Population Membrane Permeable-Phenotype (%) [3, 9]: 4%
- Population Mitochondria Different-Phenotype (%) [3, 9]: 3%
- Population Mitotic Cells (%) [3, 9]: 80% and 72%
- Population Normal (%) [3, 9]: 96%
- Population Pyknosed Nuclei (%) [3, 9]: 16% and 18%
- Population Tubulin-Different-Phenotype (%) [3, 9]: 16% and 24%
- Total Cell Count [3, 9]: 1576 and 1527
